Results taken from ChEMBL document CHEMBL1158358, “Synthesis, antimicrobial and cytotoxic activities of some 5-arylidene-4-thioxo-thiazolidine-2-ones” (Eur J Med Chem, 2009).
Values after ≈ are worked out from the molar mass of the structure shown.

Experiments:
NCI-H292 = test: Cytotoxicity against human NCI-H292 cells after 72 hrs by MTT assay; assay type: functional, cell-based; conditions: NCI-H292, 72 h
Method in brief: (§1)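 MTT antiproliferative assay. Cells were diluted to 10⁵ cells/mL in 96-well plates and preincubated for 24 h at 37 °C in humid 5% CO₂. Compounds or vincristine (reference) were then added. Formazan was dissolved and OD read at 540 nm, compared with medium-only control cells. Run in triplicate.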

HEp-2 = test: Cytotoxicity against human Hep2 cells after 72 hrs by MTT assay; assay type: functional, cell-based; conditions: HEp-2, 72 h; method in brief: as §1
Candida albicans [1] = test: Antimicrobial activity against Candida albicans UFPEDA 1007 at 25 ug/disk after 48 hrs by disk diffusion method; assay type: functional; conditions: UFPEDA 1007, 48 h, read-out: IZ
Method in brief: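 Preliminary screen: 6 mm paper disks bearing the agent placed on agar plates inoculated with a standardized microbial suspension. Negative control was DMSO-only disks. Inhibition zones are means of n = 3; no zone or a mean zone below 7 mm was scored as no sensitivity.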

Candida albicans [2] = test: Antimicrobial activity against Candida albicans UFPEDA 1007 after 48 hrs by twofold serial dilution technique; assay type: functional; conditions: UFPEDA 1007, 48 h
Method in brief: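 MIC was determined by twofold serial dilution. Bacteria were tested in plates at 10⁵ CFU/plate and read after 20 h. C. albicans was tested in tubes at 10³ CFU/tube and read after 48 h. All incubations were at 35 °C. Medium plus DMSO served as the negative control.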

Molecule `CC[C@]1(O)C[C@H]2CN(CCc3c([nH]c4ccccc34)[C@@](C(=O)OC)(c3cc4c(cc3OC)N(C=O)[C@H]3[C@@](O)(C(=O)OC)[C@H](OC(C)=O)[C@]5(CC)C=CCN6CC[C@]43[C@@H]65)C2)C1` [VINCRISTINE] has an IC50 (NCI-H292) of 0.04 µg/mL (≈ 0.0485 µM) and an IC50 (HEp-2) of 3 ng/mL (≈ 0.00364 µM).
In the case of `CC(=O)N1CCN(c2ccc(OCC3COC(Cn4ccnc4)(c4ccc(Cl)cc4Cl)O3)cc2)CC1` (centres undefined) [KETOCONAZOLE], the zone of inhibition at 25 µg/disc (Candida albicans [1]) is reported as 28 mm and the MIC (Candida albicans [2]) is reported as at most 1 µg/mL.
